Key:
Adenosine receptor A2a [1] = target: T1, Adenosine receptor A2a (Homo sapiens, UniProt P29274); assay: Displacement of [3H]4-[2-[7-amino-2-(2-furyl)-1,2,4-triazolo[1,5-a][1,3,5]triazin-5-yl-amino]ethylphenol from wild type human adenosine A2a receptor expressed in HEK293 cells assessed as radioligand Kd compound preincubated for 30 mins
Target sequence in this assay (P29274 whole entry): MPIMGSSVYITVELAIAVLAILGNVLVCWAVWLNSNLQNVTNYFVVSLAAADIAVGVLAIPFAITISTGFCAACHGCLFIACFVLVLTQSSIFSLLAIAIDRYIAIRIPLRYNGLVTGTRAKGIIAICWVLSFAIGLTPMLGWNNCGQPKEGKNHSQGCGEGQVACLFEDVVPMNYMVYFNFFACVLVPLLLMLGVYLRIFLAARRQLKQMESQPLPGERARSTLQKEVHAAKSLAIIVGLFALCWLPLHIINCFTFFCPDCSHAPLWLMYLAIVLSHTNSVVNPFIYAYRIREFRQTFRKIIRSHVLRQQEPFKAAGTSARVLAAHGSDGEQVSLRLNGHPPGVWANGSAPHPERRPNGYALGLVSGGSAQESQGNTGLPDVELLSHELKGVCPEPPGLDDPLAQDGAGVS

Adenosine receptor A2a [2] = target: T1, Adenosine receptor A2a; assay: Displacement of [3H]4-[2-[7-amino-2-(2-furyl)-1,2,4-triazolo[1,5-a][1,3,5]triazin-5-yl-amino]ethylphenol from wild type human adenosine A2a receptor expressed in COS-7 cells assessed as radioligand Kd compound preincubated for 30 mins
In short: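 WT, K150A or K153A human A2A receptor was transiently transfected into COS-7 cells. Membranes were preincubated with or without compound, then washed. Saturation binding used antagonist radioligand [3H]7, with nonspecific binding defined by 10 μM NECA. Kd (nM) and Bmax (pmol/mg protein) were derived from the saturation curves.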
Target sequence in this assay (P29274 whole entry): as above

Adenosine receptor A2a [3] = target: T1, Adenosine receptor A2a; assay: Displacement of [3H]4-[2-[7-amino-2-(2-furyl)-1,2,4-triazolo[1,5-a][1,3,5]triazin-5-yl-amino]ethylphenol from human adenosine A2a receptor K150A mutant expressed in COS-7 cells assessed as radioligand Kd compound preincubated for 30 mins
Target sequence in this assay (P29274 whole entry, looked up): as the sequence (P29274 whole entry) above

Row | Kd (Adenosine receptor A2a [1]) [nM] | Kd (Adenosine receptor A2a [2]) [nM] | Kd (Adenosine receptor A2a [3]) [nM] | Structure (SMILES)
1 | 5 | 2.2 | 3.17 | CCNC(=O)[C@H]1O[C@@H](n2cnc3c(N)nc(NCCc4ccc(CCC(=O)Nc5ccc(OC(C)=O)c([N+](=O)[O-])c5)cc4)nc32)[C@H](O)[C@@H]1O
2 | 3.2 | – | – | CCNC(=O)[C@H]1O[C@@H](n2cnc3c(N)nc(NCCc4ccc(CCC(=O)Nc5ccc(OC(=O)CCCCN=[N+]=[N-])c([N+](=O)[O-])c5)cc4)nc32)[C@H](O)[C@@H]1O

— BindingDB's records for doi:10.1021/ml5002486 (National Institute of Diabetes and Digestive and Kidney …, 2014)
